# Source: ChEMBL document CHEMBL4725360, “Optimization of Acetazolamide-Based Scaffold as Potent Inhibitors of Vancomycin-Resistant Enterococcus” (J Med Chem, 2020)
# Calls of active or inactive are those of the source. The rule behind the calls is not given here.
# How the values were obtained:
# Enterococcus faecium [1] = assay: Antibacterial activity against Enterococcus faecium HM965 incubated for 18 to 20 hrs under aerobic condition by CLSI protocol based broth microdilution assay; format: functional; settings: time hrs 18-20
# Summary of the method: (§1)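 Broth microdilution per CLSI. Strains grown aerobically overnight on trypticase soy agar at 37 °C. Inoculum set to 0.5 McFarland, diluted in trypticase soy broth to about 5 × 10⁵ CFU/mL. Agents serially diluted, plates incubated aerobically at 37 °C for 18–20 h. MIC is the lowest concentration with no visible growth. Compound stocks 10 mg/mL in DMSO.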
# Enterococcus faecium [2] = assay: Inhibition of carbonic anhydrase in Enterococcus faecium ATCC 700221 assessed as antibacterial activity incubated for 18 to 20 hrs in presence of ambient air by CLSI protocol based broth microdilution assay; settings: time hrs 18-20
# Summary of the method: (§2)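 CLSI broth microdilution: inoculum about 5 × 10⁵ CFU/mL in trypticase soy broth with serial dilutions of agents. Paired plates incubated at 37 °C for 18–20 h, one set in ambient air ("normal"), the other under 5% CO₂. MIC is the lowest concentration completely inhibiting visible growth.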
# Enterococcus faecium [3] = assay: Inhibition of carbonic anhydrase in Enterococcus faecium ATCC 700221 assessed as antibacterial activity incubated for 18 to 20 hrs in presence of 5% CO2 by CLSI protocol based broth microdilution assay; settings: time hrs 18-20; summary of the method: as §2
# Enterococcus faecalis [4] = assay: Antibacterial activity against Enterococcus faecalis NR-31975 incubated for 18 to 20 hrs under aerobic condition by CLSI protocol based broth microdilution assay; format: functional, organism-based; settings: time hrs 18-20; summary of the method: as §1
# Enterococcus faecalis [5] = assay: Antibacterial activity against Enterococcus faecalis NR-31970 incubated for 18 to 20 hrs under aerobic condition by CLSI protocol based broth microdilution assay; format: functional, organism-based; settings: time hrs 18-20; summary of the method: as §1
# Enterococcus faecium [6] = assay: Antibacterial activity against Enterococcus faecium HM968 incubated for 18 to 20 hrs under aerobic condition by CLSI protocol based broth microdilution assay; format: functional; settings: time hrs 18-20; summary of the method: as §1
# Enterococcus faecium [7] = assay: Antibacterial activity against Enterococcus faecium NR-28978 incubated for 18 to 20 hrs under aerobic condition by CLSI protocol based broth microdilution assay; format: functional; settings: time hrs 18-20; summary of the method: as §1
# Enterococcus faecium [8] = assay: Antibacterial activity against Enterococcus faecium NR-31903 incubated for 18 to 20 hrs under aerobic condition by CLSI protocol based broth microdilution assay; format: functional; settings: time hrs 18-20; summary of the method: as §1
# Enterococcus faecium [9] = assay: Antibacterial activity against Enterococcus faecium NR-32065 incubated for 18 to 20 hrs under aerobic condition by CLSI protocol based broth microdilution assay; format: functional; settings: time hrs 18-20; summary of the method: as §1
# Enterococcus faecium [10] = assay: Antibacterial activity against Enterococcus faecium NR-31914 incubated for 18 to 20 hrs under aerobic condition by CLSI protocol based broth microdilution assay; format: functional; settings: time hrs 18-20; summary of the method: as §1
# Enterococcus faecium [11] = assay: Antibacterial activity against Enterococcus faecium NR-31916 incubated for 18 to 20 hrs under aerobic condition by CLSI protocol based broth microdilution assay; format: functional; settings: time hrs 18-20; summary of the method: as §1
# Enterococcus faecium [12] = assay: Antibacterial activity against Enterococcus faecium NR-32052 incubated for 18 to 20 hrs under aerobic condition by CLSI protocol based broth microdilution assay; format: functional; settings: time hrs 18-20; summary of the method: as §1
# Enterococcus faecium [13] = assay: Antibacterial activity against Enterococcus faecium NR-31971 incubated for 18 to 20 hrs under aerobic condition by CLSI protocol based broth microdilution assay; format: functional; settings: time hrs 18-20; summary of the method: as §1
# Enterococcus faecalis [14] = assay: Antibacterial activity against Enterococcus faecalis HM-335 incubated for 18 to 20 hrs under aerobic condition by CLSI protocol based broth microdilution assay; format: functional; settings: time hrs 18-20; summary of the method: as §1
# Enterococcus faecalis [15] = assay: Antibacterial activity against Enterococcus faecalis HM-334 incubated for 18 to 20 hrs under aerobic condition by CLSI protocol based broth microdilution assay; format: functional; settings: time hrs 18-20; summary of the method: as §1
# Caco-2 = assay: Cytotoxicity against human Caco2 cells at 128 ug/ml incubated for 2 hrs by MTS assay; format: cell-based; settings: caco-2, 2 h, dose 128 µg/ml
# Summary of the method: (§3)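 Caco-2 cells maintained in DMEM with 10% FBS, non-essential amino acids and penicillin-streptomycin at 37 °C, 5% CO₂. Compound exposure for 2 h in serum-free medium at several concentrations; DMSO-matched controls. Viability expressed relative to DMSO controls (mean ± SD), and CC₅₀ derived.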
# [16] = Cytotoxicity against human Caco2 cells incubated for 2 hrs by MTS assay; format: cell-based; settings: Caco-2 cells; summary of the method: as §3
# Enterococcus faecium [17] = assay: Antibacterial activity against Enterococcus faecium NR-31972 incubated for 18 to 20 hrs under aerobic condition by CLSI protocol based broth microdilution assay; format: functional; settings: time hrs 18-20; summary of the method: as §1
MIC (Enterococcus faecium [1]) [µg/mL],inhibition (Enterococcus faecium [2]),inhibition (Enterococcus faecium [3]),MIC (Enterococcus faecium [6]) [µg/mL],MIC (Enterococcus faecium [7]) [µg/mL],MIC (Enterococcus faecium [8]) [µg/mL],MIC (Enterococcus faecium [9]) [µg/mL],MIC (Enterococcus faecium [10]) [µg/mL],MIC (Enterococcus faecium [11]) [µg/mL],MIC (Enterococcus faecium [12]) [µg/mL],MIC (Enterococcus faecium [13]) [µg/mL],MIC (Enterococcus faecalis [14]) [µg/mL],MIC (Enterococcus faecalis [15]) [µg/mL],MIC (Enterococcus faecium [17]) [µg/mL],Compound,Activity (Enterococcus faecalis [4]),Activity (Enterococcus faecalis [5]),Activity (Caco-2),CC50 at 2 h [16] [µg/mL]
2,Active,inactive,,,,,,,,,,,,NS(=O)(=O)c1nnc(NC(=O)CCN2CCOCC2)s1,,,,
> 64,,,,,,,,,,,,,,CC(=O)Nc1ncc(S(N)(=O)=O)s1,,,,
2,,,,,,,,,,,,,,NS(=O)(=O)c1nnc(NC(=O)c2ccccc2)s1,,,,
0.5,Active,inactive,,,,,,,,,,,,NS(=O)(=O)c1nnc(NC(=O)C2CCC2)s1,Active,Active,,
0.25,,,0.5,0.25,0.5,0.25,0.5,0.5,0.5,0.5,0.5,0.5,1,CC(C)(C)C(=O)Nc1nnc(S(N)(=O)=O)s1,Active,Active,Non-Toxic,> 128
0.125,,,0.125,0.25,0.125,0.25,0.25,0.125,0.125,0.5,0.125,0.5,0.5,CC(C)CC(=O)Nc1nnc(S(N)(=O)=O)s1,Active,Active,Non-Toxic,> 128
0.06,Active,inactive,0.06,0.125,0.03,0.06,0.06,0.03,0.06,0.03,0.06,0.015,0.03,NS(=O)(=O)c1nnc(NC(=O)CCC2CCCC2)s1,Active,Active,Non-Toxic,> 128
0.015,Active,inactive,0.015,0.03,0.015,0.007,0.007,0.03,0.015,0.06,0.03,0.03,0.015,CC(C)(C)CC(=O)Nc1nnc(S(N)(=O)=O)s1,Active,Active,Non-Toxic,> 128
0.25,,,0.5,0.5,0.5,0.5,0.5,0.25,0.5,0.5,0.5,0.25,0.25,NS(=O)(=O)c1nnc(NC(=O)C2CCCCC2)s1,Active,Active,Non-Toxic,> 128
0.25,Active,inactive,0.5,1,0.25,0.25,0.5,0.25,0.25,0.5,0.25,0.5,0.5,NS(=O)(=O)c1nnc(NC(=O)CC2CC2)s1,,,Non-Toxic,> 128
0.06,Active,inactive,0.06,0.125,0.125,0.015,0.125,0.015,0.06,0.06,0.03,0.03,0.03,NS(=O)(=O)c1nnc(NC(=O)CC2CCCC2)s1,Active,Active,Non-Toxic,> 128
0.06,Active,inactive,0.25,0.5,0.25,0.125,0.25,0.125,0.5,0.125,0.125,0.015,0.125,NS(=O)(=O)c1nnc(NC(=O)CCc2ccccc2)s1,,,Non-Toxic,> 128
0.25,,,,,,,,,,,,,,CC1(C(=O)Nc2nnc(S(N)(=O)=O)s2)CCCCC1,,,,
> 64,,,,,,,,,,,,,,CC(=O)Nc1ccc(S(N)(=O)=O)cc1,,,,
> 64,,,,,,,,,,,,,,CCNc1nnc(S(N)(=O)=O)s1,,,,
